The text below walks through data of ChEMBL document CHEMBL3098025, “Optimization of potency and pharmacokinetics of tricyclic indole derived inhibitors of HCV NS5B polymerase. Identification of ester prodrugs with improved oral pharmacokinetics” (Bioorg Med Chem, 2014).

Data set [1] concerns Rattus norvegicus. Kind of data set: Prodrug conversion in Sprague-Dawley rat assessed as AUC (0 to 6 hrs) of 6-((6-Chloro-1H-benzo[d]imidazol-5-yl)methyl)-4-fluoro-8-(2-oxo-1,2-dihydropyridin-3-yl)-6H-furo[2,3-e]indole-7-carboxylic acid level at 10 mg/kg, po. Format: ADME, organism-based. Details: time < 6 hr, dose 10 mg/kg, route oral. As to conditions: in vivo. Put shortly: (§1)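 Sprague Dawley rats received esters orally at 10 mg/kg in 0.4% methylcellulose, given as trifluoroacetate salts. Plasma levels of both the intact ester prodrug and the acid metabolite were measured. AUC was integrated over 0–6 h after dosing.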

Data set [2] has as its system Rattus norvegicus. Kind of data set: Prodrug conversion in Sprague-Dawley rat assessed as AUC (0 to 6 hrs) of parent compound level at 10 mg/kg, po. The class given is ADME, organism-based. More on the design: time < 6 hr, dose 10 mg/kg, route oral. As to conditions: in vivo. Summed up:
as §1

A short description of data set [3]: AUC (0 to 6 hrs) in Sprague-Dawley rat at 10 mg/kg, po. Format: ADME, organism-based. More on the design: time < 6 hr, dose 10 mg/kg, route oral. As to conditions: plasma. Summed up: as §1
Data set [4] concerns Hepatitis C virus. Kind of data set: Antiviral activity against HCV1b assessed as inhibition of viral replication. Format: functional, organism-based, Hepacivirus hominis. As to conditions: genotype 1b. Summed up:
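In the cell-based HCV replicon assay, viral RNA levels were measured. EC50 is the concentration giving a 50% reduction in replicon RNA.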

Data set [5] in a line: Inhibition of HCV1b NS5B polymerase. More on the design: species or system Hepatitis C virus subtype 1b.
Data set [6] has as its system Rattus norvegicus. As to the kind of experiment: Prodrug conversion in Sprague-Dawley rat assessed as AUC (0 to 24 hrs) of 4-Fluoro-6-((6-methyl-1H-indazol-5-yl)methyl)-8-(2-oxo-1,2-dihydropyridin-3-yl)-6H-furo[2,3-e]indole-7-carboxylic acid level at 10 mg/kg, po. Format: ADME, organism-based. More on the design: time < 24 hr, dose 10 mg/kg, route oral. As to conditions: in vivo. Summed up:
(§2)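 Dimethylaminoethyl ester prodrugs were dosed orally to rats at 10 mg/kg in 0.4% methylcellulose.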

In data set [7] the test system is Cynomolgus monkey. As to the kind of experiment: Prodrug conversion in cynomolgus monkey assessed as AUC (0 to 24 hrs) of 4-Fluoro-6-((6-methyl-1H-indazol-5-yl)methyl)-8-(2-oxo-1,2-dihydropyridin-3-yl)-6H-furo[2,3-e]indole-7-carboxylic acid level at 3 mg/kg, po. The following applies: in vivo. Format: ADME, organism-based, Macaca fascicularis. More on the design: time < 24 hr, dose 3 mg/kg, route oral.

The test system of data set [8] is Cynomolgus monkey. As to the kind of experiment: Prodrug conversion in cynomolgus monkey assessed as AUC (0 to 24 hrs) of 6-((3-Amino-6-fluoro-1H-indazol-5-yl)methyl)-4-fluoro-8-(2-oxo-1,2-dihydropyridin-3-yl)-6H-furo[2,3-e]indole-7-carboxylic acid level at 3 mg/kg, po. The class given is ADME, organism-based, Macaca fascicularis. Details: time < 24 hr, dose 3 mg/kg, route oral. The following applies: in vivo.

In data set [9] the test system is Rattus norvegicus. Kind of data set: Prodrug conversion in Sprague-Dawley rat assessed as AUC (0 to 24 hrs) of 6-((3-Amino-6-fluoro-1H-indazol-5-yl)methyl)-4-fluoro-8-(2-oxo-1,2-dihydropyridin-3-yl)-6H-furo[2,3-e]indole-7-carboxylic acid level at 10 mg/kg, po. The class given is ADME, organism-based. The following applies: in vivo. Details: time < 24 hr, dose 10 mg/kg, route oral. Summed up: as §2

Data set [10] has as its system Cynomolgus monkey. Kind of data set: Prodrug conversion in cynomolgus monkey assessed as AUC (0 to 24 hrs) of 6-((6-Chloro-1H-benzo[d]imidazol-5-yl)methyl)-4-fluoro-8-(2-oxo-1,2-dihydropyridin-3-yl)-6H-furo[2,3-e]indole-7-carboxylic acid level at 3 mg/kg, po. The class given is ADME, organism-based, Macaca fascicularis. Details: time < 24 hr, dose 3 mg/kg, route oral. The following applies: in vivo.

The subject of data set [11] is Rattus norvegicus. As to the kind of experiment: Prodrug conversion in Sprague-Dawley rat assessed as AUC (0 to 24 hrs) of 6-((6-Chloro-1H-benzo[d]imidazol-5-yl)methyl)-4-fluoro-8-(2-oxo-1,2-dihydropyridin-3-yl)-6H-furo[2,3-e]indole-7-carboxylic acid level at 10 mg/kg, po. The class given is ADME, organism-based. Details: time < 24 hr, dose 10 mg/kg, route oral. The following applies: in vivo. Put shortly:
as §2

Data set [12] can be described thus: AUC (0 to 6 hrs) in cynomolgus monkey at 3 mg/kg, po. Format: ADME, organism-based, Macaca fascicularis. Details: time < 6 hr, dose 3 mg/kg, route oral. As to conditions: plasma.

Structures are written as SMILES. pEC50, pIC50: −log10 of the molar value.

For orientation: AUC means concentration integrated over time. Consider `CN(C)CCCOC(=O)c1c(-c2ccc[nH]c2=O)c2c3occc3c(F)cc2n1Cc1cc2[nH]cnc2cc1Cl.O=C(O)C(F)(F)F`, for which the results for the AUC in data set [1] and in data set [2] were 0.7 µM·h and 9.1 µM·h, respectively.

Regarding `O=C([O-])c1c(-c2ccc[nH]c2=O)c2c3occc3c(F)cc2n1Cc1cc2[nH]cnc2cc1Cl.[Na+]`, the AUC in data set [1] is 2.1 µM·h.

As for `CCOC(=O)c1c(-c2ccc[nH]c2=O)c2c3occc3c(F)cc2n1Cc1cc2[nH]cnc2cc1Cl`, the AUC in data set [2] was determined as 0.1 µM·h.

One may read the AUC(0-t) as the area under the concentration-time curve up to a stated or last time point. As a reminder, the pEC50 is the negative decadic logarithm of the EC50, by convention in mol/L. In general, pIC50 refers to the IC50 on a negative log10 scale, so that one unit is a factor of ten. The compound `O=C(O)c1c(-c2ccc[nH]c2=O)c2c3occc3c(F)cc2n1Cc1cc2[nH]cnc2cc1F` returned an area under the curve AUC(0-t) at 6 h in [3] of 7.7 µM·h. Besides, in data set [4], the pEC50 was 8.15. This compound also had a pIC50 in [5] of 8.52.

For `Cc1cc2[nH]ncc2cc1Cn1c(C(=O)OCCN(C)C)c(-c2ccc[nH]c2=O)c2c3occc3c(F)cc21.O=C(O)C(F)(F)F`, the AUC was found to be 79 µM·h in data set [6] and 10.7 µM·h in data set [7]. Further, the pEC50 in data set [4] is 8.70.

Regarding `CN(C)CCOC(=O)c1c(-c2ccc[nH]c2=O)c2c3occc3c(F)cc2n1Cc1cc2c(N)n[nH]c2cc1F.O=C(O)C(F)(F)F`, the AUC turned out to be 4.2 µM·h in [8] and 118 µM·h in data set [9]. Moreover, the pEC50 in [4] was 8.40.

With `COCCOC(=O)c1c(-c2ccc[nH]c2=O)c2c3occc3c(F)cc2n1Cc1cc2[nH]cnc2cc1Cl`, the AUC is 1.1 µM·h in data set [1] and 0.2 µM·h in [2].

In the case of `CC(CN(C)C)OC(=O)c1c(-c2ccc[nH]c2=O)c2c3occc3c(F)cc2n1Cc1cc2[nH]cnc2cc1Cl.O=C(O)C(F)(F)F` (stereo not given), the AUC in data set [1] stood at 32.6 µM·h; in [2], 0.8 µM·h.

Take `CN(C)CCOC(=O)c1c(-c2ccc[nH]c2=O)c2c3occc3c(F)cc2n1Cc1cc2[nH]cnc2cc1Cl.O=C(O)C(F)(F)F`: the AUC in data set [10] worked out at 14 µM·h; in [1], 32.5 µM·h; in [11] it was 208 µM·h; in [2], 0.5 µM·h. Also, the negative-log EC50 (pEC50) in data set [4] is 7.89.

For `CC(OC(=O)c1c(-c2ccc[nH]c2=O)c2c3occc3c(F)cc2n1Cc1cc2[nH]cnc2cc1Cl)c1ccccc1` (stereo not given), the AUC worked out at 0.2 µM·h in data set [1] and 0.3 µM·h in data set [2].

Consider `O=C(O)c1c(-c2ccc[nH]c2=O)c2c3occc3cc(F)c2n1Cc1cc(F)ccc1F`, for which the negative logarithm of the EC50 (pEC50) in data set [4] was 5.59. The compound also showed a pIC50 in data set [5] of 7.77.

Regarding `O=C(O)c1c(-c2ccc[nH]c2=O)c2c3occc3c(F)cc2n1Cc1cc2[nH]cnc2cc1Cl`, in data set [3], the area under the curve AUC(0-t) at 6 h came out at 1.2 µM·h. In addition, the pEC50 in data set [4] is 8.10. Also, in data set [5], the negative logarithm of the IC50 (pIC50) was 8.22.

On to `O=C(O)C(F)(F)F.O=C(OCCN1CCOCC1)c1c(-c2ccc[nH]c2=O)c2c3occc3c(F)cc2n1Cc1cc2[nH]cnc2cc1Cl`, for which the area under the curve (AUC) in [1] stood at 5.5 µM·h; in data set [2], 0.2 µM·h.

As for `Nc1cc(Cn2c(C(=O)O)c(-c3ccc[nH]c3=O)c3c4occc4c(F)cc32)c2ccccc2n1`, the AUC(0-t) at 6 h in data set [3] is 24 µM·h; in data set [12], 0.4 µM·h. The pEC50 in [4] was 8.22. For the same compound, the pIC50 in data set [5] is 8.40.
